Experiments:
Rattus norvegicus [1] = assay: Antiobesity activity in Sprague-Dawley rat assessed as reduction of food intake at 30 mg/kg, po after 20 hrs; format: functional; parameters: scale not given: the % may be the effect or the level left
Outline: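 Male Sprague–Dawley rats (n = 6) are dosed orally 60 min before dark-cycle onset. Vehicle is 14% propylene glycol, 1% tween, 85% water (v/v/v). Food pellet consumption over 20 h is compared with vehicle-treated animals as percent reduction. Water intake and locomotor activity are recorded at the same time.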

[2] = molecular target: T1, 5-hydroxytryptamine receptor 2B (Homo sapiens, UniProt P41595); assay: Agonist activity at human recombinant 5HT2B receptor expressed in HEK293E cells by FLIPR assay; format: functional, cell-based
Outline: (§1)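 Calcium mobilization measured by FLIPR in HEK293E cells expressing human 5-HT2A, 5-HT2B or 5-HT2C receptor. Values are means of ≥2 independent 12-point dose-response curves (n ≥4 where SD is given). mCPP is the positive control.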

[3] = Tmax in Sprague-Dawley rat at 10 mg/kg, po; format: ADME, organism-based; parameters: dose 10 mg/kg, route oral; settings: in vivo
Outline: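 Male Sprague–Dawley rats were dosed po only at 1 or 10 mpk. Values are means of 2 animals. AUC was collected over 4 h. Plasma and total brain levels were taken at 4 h post dose.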

Brain = assay: Drug level in Sprague-Dawley rat brain at 10 mg/kg, po after 8 hrs; format: ADME, organism-based; parameters: dose 10 mg/kg, route oral; settings: in vivo
Outline: (§2)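 Male Sprague–Dawley rats given a single oral dose, 2 animals per value. AUC is taken over 0–8 h. Plasma and total brain levels are measured at 8 h post dose.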

Rattus norvegicus [4] = assay: Antiobesity activity in Sprague-Dawley rat assessed as reduction of caloric intake at 30 mg/kg, po after 4 days; format: functional; parameters: scale not given: the % may be the effect or the level left
Outline: (§3)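 Male Sprague–Dawley rats, about 240 g (n = 8), were dosed orally once daily for 4 days with compound or vehicle (14% propylene glycol, 1% tween, 85% water, v/v/v). Body weight, food and water intake were measured daily and compared with vehicle.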

[5] = molecular target: T2, 5-hydroxytryptamine receptor 2A (Homo sapiens, UniProt P28223); assay: Agonist activity at human recombinant 5HT2A receptor expressed in HEK293E cells by FLIPR assay; format: functional, cell-based; outline: as §1
Rattus norvegicus [6] = assay: Antiobesity activity in Sprague-Dawley rat assessed as reduction of food intake at 10 mg/kg, po after 20 hrs; format: functional; parameters: scale not given: the % may be the effect or the level left
[7] = AUC in Sprague-Dawley rat at 10 mg/kg, po after 8 hrs; format: ADME, organism-based; parameters: time < 8 hr, dose 10 mg/kg, route oral; settings: plasma; outline: as §2
[8] = molecular target: T2, 5-hydroxytryptamine receptor 2A; assay: Displacement of [125I]DOI from human recombinant 5HT2A receptor expressed in HEK293E cells; format: cell-based
Outline: (§4)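 Radioligand binding with [125I]DOI at the human 5-HT2C or 5-HT2A receptor. Ki is the mean of ≥2 independent 12-point dose-response curves (n ≥4 where SD is given).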

[9] = molecular target: T1, 5-hydroxytryptamine receptor 2B; assay: Displacement of [3H]LSD from human recombinant 5HT2B receptor expressed in HEK293E cells
[10] = molecular target: T3, 5-hydroxytryptamine receptor 2C (Homo sapiens, UniProt P28335); assay: Displacement of [125I]DOI from human recombinant 5HT2C receptor expressed in HEK293E cells; format: cell-based; outline: as §4
T3 sequence (P28335 whole entry): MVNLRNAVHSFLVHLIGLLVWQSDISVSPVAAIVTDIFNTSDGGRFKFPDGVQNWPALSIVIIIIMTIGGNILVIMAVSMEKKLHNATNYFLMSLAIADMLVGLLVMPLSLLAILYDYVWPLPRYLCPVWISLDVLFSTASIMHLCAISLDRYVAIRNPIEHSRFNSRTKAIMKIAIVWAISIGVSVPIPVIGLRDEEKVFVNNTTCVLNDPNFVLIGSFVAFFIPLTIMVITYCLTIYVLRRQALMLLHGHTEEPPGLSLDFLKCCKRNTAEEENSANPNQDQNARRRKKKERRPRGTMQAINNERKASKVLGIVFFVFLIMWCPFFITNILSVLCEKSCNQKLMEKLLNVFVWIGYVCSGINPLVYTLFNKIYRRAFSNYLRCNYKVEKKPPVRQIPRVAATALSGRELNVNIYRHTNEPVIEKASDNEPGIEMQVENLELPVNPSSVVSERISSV

[11] = Plasma concentration in Sprague-Dawley rat at 10 mg/kg, po after 8 hrs; format: ADME, organism-based; parameters: dose 10 mg/kg, route oral; outline: as §2
Rattus norvegicus [12] = assay: Antiobesity activity in Sprague-Dawley rat assessed as reduction of body weight at 30 mg/kg, po after 4 days; format: functional; parameters: scale not given: the % may be the effect or the level left; outline: as §3
[13] = molecular target: T3, 5-hydroxytryptamine receptor 2C; assay: Agonist activity at human recombinant 5HT2C receptor expressed in HEK293E cells by FLIPR assay; format: functional, cell-based; outline: as §1
[14] = molecular target: T4, 5-hydroxytryptamine receptor 2C (Homo sapiens) (UniProt P28335); assay: Intrinsic activity at human recombinant 5HT2C receptor at 3 uM expressed in HEK293E cells by FLIPR assay relative to control; format: cell-based
T4 sequence (whole entry): T3 sequence (P28335 whole entry)
Outline: (§5)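 FLIPR calcium mobilization in HEK293E cells expressing the human receptor. Intrinsic activity is expressed relative to activation by 3 µM serotonin, defined as 1.0. Values are means of ≥2 independent 12-point dose-response curves.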

[15] = molecular target: T1, 5-hydroxytryptamine receptor 2B; assay: Intrinsic activity at human recombinant 5HT2B receptor expressed in HEK293E cells by FLIPR assay at 3 uM relative to control; format: cell-based; outline: as §5
[16] = molecular target: T2, 5-hydroxytryptamine receptor 2A; assay: Intrinsic activity at human recombinant 5HT2A receptor expressed in HEK293E cells by FLIPR assay at 3 uM relative to control; format: cell-based; outline: as §5
[17] = molecular target: 5-hydroxytryptamine receptor 2B (Rattus norvegicus) (UniProt P30994); assay: Intrinsic activity at 5HT2B receptor in rat fundus at 10 uM relative to control
Rattus norvegicus [18] = organism: Rattus norvegicus; assay: Antiobesity activity in Sprague-Dawley rat assessed as reduction of food intake after 20 hrs; format: functional, organism-based

T1 sequence (P41595 whole entry): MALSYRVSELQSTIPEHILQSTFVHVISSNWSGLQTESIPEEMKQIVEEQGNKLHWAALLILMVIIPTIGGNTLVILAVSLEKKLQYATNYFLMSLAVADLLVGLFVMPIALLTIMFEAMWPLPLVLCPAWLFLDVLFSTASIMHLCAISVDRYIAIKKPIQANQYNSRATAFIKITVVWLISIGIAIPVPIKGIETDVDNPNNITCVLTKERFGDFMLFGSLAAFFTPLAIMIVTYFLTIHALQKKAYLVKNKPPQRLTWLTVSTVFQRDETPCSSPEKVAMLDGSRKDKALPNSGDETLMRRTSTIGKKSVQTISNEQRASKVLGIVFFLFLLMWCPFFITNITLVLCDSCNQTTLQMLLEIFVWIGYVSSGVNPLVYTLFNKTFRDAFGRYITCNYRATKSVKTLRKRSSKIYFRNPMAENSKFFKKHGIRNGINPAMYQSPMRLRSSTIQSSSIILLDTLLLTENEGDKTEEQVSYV
T2 sequence (P28223 whole entry): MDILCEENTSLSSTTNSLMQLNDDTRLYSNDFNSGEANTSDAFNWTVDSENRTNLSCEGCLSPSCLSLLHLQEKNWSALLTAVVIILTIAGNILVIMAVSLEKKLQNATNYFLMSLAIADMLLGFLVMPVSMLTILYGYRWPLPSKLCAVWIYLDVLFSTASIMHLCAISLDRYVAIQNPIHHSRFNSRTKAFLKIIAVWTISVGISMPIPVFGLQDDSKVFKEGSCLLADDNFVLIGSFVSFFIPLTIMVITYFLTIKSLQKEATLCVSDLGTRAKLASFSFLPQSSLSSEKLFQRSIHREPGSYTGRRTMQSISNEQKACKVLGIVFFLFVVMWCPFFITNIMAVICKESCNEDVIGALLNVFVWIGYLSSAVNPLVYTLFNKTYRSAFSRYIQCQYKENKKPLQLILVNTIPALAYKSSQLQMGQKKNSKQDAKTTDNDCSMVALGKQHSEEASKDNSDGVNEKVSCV
5-hydroxytryptamine receptor 2B (Rattus norvegicus), sequence (P30994 whole entry, looked up): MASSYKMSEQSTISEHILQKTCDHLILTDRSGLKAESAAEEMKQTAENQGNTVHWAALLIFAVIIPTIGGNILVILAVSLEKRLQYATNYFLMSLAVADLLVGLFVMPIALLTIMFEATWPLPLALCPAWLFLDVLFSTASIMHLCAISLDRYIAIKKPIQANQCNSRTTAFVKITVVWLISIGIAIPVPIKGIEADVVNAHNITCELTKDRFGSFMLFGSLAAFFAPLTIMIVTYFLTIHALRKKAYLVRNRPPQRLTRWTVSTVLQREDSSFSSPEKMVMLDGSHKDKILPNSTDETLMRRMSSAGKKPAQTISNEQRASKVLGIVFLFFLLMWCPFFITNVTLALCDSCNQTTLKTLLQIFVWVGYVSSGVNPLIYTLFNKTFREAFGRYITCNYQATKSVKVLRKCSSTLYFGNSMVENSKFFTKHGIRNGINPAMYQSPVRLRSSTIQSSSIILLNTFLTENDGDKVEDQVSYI

SMILES	EC50 [2] [nM]	EC50 [5] [nM]	Ki [8] [nM]	Ki [9] [nM]	Ki [10] [nM]	EC50 [13] [nM]	Intrinsic activity [14]	Intrinsic activity [15]	Intrinsic activity [16]	also measured
Cc1ccc2c(c1)N1CCNCCC1NC2=O (stereo in doubt; (+)-3c) [listing 1 of 2 here]	> 10000	952	364	41	6.5	6.6	–	–	–	Activity (Rattus norvegicus [1]): 25%; Tmax [3]: 1.5 h; Drug uptake (Brain): 108 nmol/kg; Activity (Rattus norvegicus [4]): 19%; Activity (Rattus norvegicus [6]): 18%; AUC at 8 h [7]: 9.24 µM·h; concentration at 8 h [11]: 714 nM; Activity (Rattus norvegicus [12]): 2.7%
O=C1NC2CNCCN2c2cccc(C(F)(F)F)c21 (single isomer, unassigned)	> 10000	–	184	13	153	92	0.93	–	–	–
O=C1NC2CCNCCN2c2cccc(Cl)c21 (single isomer, unassigned)	46	130	168	23	9	1.8	1	0.5	0.8	–
Cc1ccc2c(c1)N1CCNCCC1NC2=O (stereo in doubt; (-)-3c) [listing 1 of 2 here]	–	–	–	–	–	–	0.66	–	0.11	–
Cc1ccc2c(c1)N1CCNCCC1NC2=O (stereo in doubt; (-)-3c) [listing 2 of 2 here]	–	> 10000	454	51	60	92	–	–	–	–
Cc1cccc2c1C(=O)NC1CNCCN21 (stereo in doubt; (-)-2a) [listing 1 of 2 here]	–	–	–	–	–	–	0.9	–	–	–
Cc1ccc2c(c1)C(=O)NC1CNCCN21 (single isomer, unassigned)	> 10000	> 705	1220	61	998	133	1	0	0.34	–
Cc1cccc2c1C(=O)NC1CNCCN21 (stereo in doubt; (-)-2a) [listing 2 of 2 here]	–	–	4480	206	2080	989	–	–	–	–
Cc1cccc2c1C(=O)NC1CCNCCN21 (configuration not stated)	61	70	141	10	2.9	2	1	0.44	1	Intrinsic activity [17]: 0.2
O=C1NC2CNCCCN2c2cccc(Cl)c21 (racemic)	–	–	13600	734	1550	–	–	–	–	–
O=C1NC2CNCCN2c2ccc(Cl)cc21 (single isomer, unassigned)	–	–	397	72	757	110	0.97	–	–	–
O=C1NC2CNCCN2c2c(Cl)cccc21 (configuration not stated)	–	–	> 10000	> 10000	> 10000	> 10000	0	–	–	–
O=C1NC2CNCCN2c2cccc(Cl)c21 (configuration not stated)	> 10000	> 10000	334	18	223	43	0.8	0	0	–
Cc1ccc2c(c1)N1CCNCC1NC2=O (single isomer, unassigned)	> 10000	> 1000	600	280	479	34	1	0	0.26	–
O=C1NC2CNCCN2c2ccccc21 (single isomer, unassigned)	–	–	1980	137	1940	137	0.96	–	–	–
Cc1ccc2c(c1)N1CCNCCC1NC2=O (stereo in doubt; (+)-3c) [listing 2 of 2 here]	–	–	–	–	–	–	1.1	0	0.28	–
Cc1cccc2c1C(=O)NC1CNCCN21 (single isomer, unassigned; (+))	–	–	–	–	–	–	1	0	0	Activity (Rattus norvegicus [18]): Dose-dependent effect
O=C1NC2CCNCCN2c2ccccc21 (single isomer, unassigned)	101	248	269	67	49	16	0.8	0.6	1	–
Cc1cccc2c1N1CCNCC1NC2=O (configuration not stated)	–	> 10000	> 10000	2390	6150	4200	0.4	–	0	–
Clc1cccc(N2CCNCC2)c1	–	–	–	–	–	–	1	0.4	0.3	–

— ChEMBL document CHEMBL1158511, “Tricyclic dihydroquinazolinones as novel 5-HT2C selective and orally efficacious anti-obesity agents” (Bioorg Med Chem Lett, 2010)
